The source made the active and inactive calls. No cut-off for these calls is given here.
How the values were obtained:
[1] = test system: Trichophyton mentagrophytes; assay: Antifungal activity against Trichophyton mentagrophytes ATCC MYA-4439 by CLSI method; format: functional, organism-based
Method in brief: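 Growth scraped from 1- to 6-week-old potato dextrose slants and filtered through Miracloth. Diluted in 5% Alamar blue-RPMI 1640 (MOPS pH 7.0) to 2.7 × 10⁴ CFU/ml. Eleven twofold dilutions in duplicate. Fluorescence at 544 nm excitation/590 nm emission read before and after 35°C, 5 days. IC50 fitted from percent growth. MIC taken as no detectable growth; MFC from clear or blue wells plated on PD agar.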

Pichia kudriavzevii [2] = assay: Antifungal activity against Candida krusei ATCC 6258 after 48 hrs by CLSI method; format: functional, organism-based; conditions: ATCC 6258, 48 h
Method in brief: (§1)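 Candida inocula came from 24–72-h SD agar colonies suspended in saline. They were diluted by OD630 standard curve into RPMI 1640 (0.2% dextrose, 0.03% glutamine, 0.165 M MOPS, pH 7.0) to 1.5 × 10³ CFU/ml. Compounds were run as 11 twofold dilutions in 20% DMSO-saline, in duplicate, at 35°C for 48 h, with OD530 read before and after. Percent growth at the top concentration, IC50, MIC, and MFC (SD agar plating) were derived.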

Candida albicans [3] = assay: Antifungal activity against Fluconazole resistant Candida albicans clinical isolate 17 after 48 hrs by CLSI method; format: functional, organism-based
Method in brief: (§2)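 CLSI broth microdilution. Colonies from 24–72 h SD agar suspended in saline and sized by OD630 standard curve. Inoculum 1.5 × 10³ CFU/ml (final) in RPMI 1640 (0.2% dextrose, 0.03% glutamine, 0.165 M MOPS, pH 7.0). Twofold dilutions (11 levels) from 20% DMSO-saline, in duplicate. 35°C for 48 h, OD530 read before and after. IC50 fitted from % growth. MIC: no detectable growth. MFC: subculture onto SD agar.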

Candida albicans [4] = assay: Antifungal activity against Fluconazole resistant Candida albicans clinical isolate 1 after 48 hrs by CLSI method; format: functional, organism-based; method in brief: as §2
Candida albicans [5] = assay: Antifungal activity against Candida albicans ATCC 200955 after 48 hrs by CLSI method; format: functional, organism-based; conditions: ATCC 200955, 48 h; method in brief: as §2
Candida albicans [6] = assay: Antifungal activity against Candida albicans ATCC 90028 after 48 hrs by CLSI method; format: functional, organism-based; conditions: ATCC 90028, 48 h; method in brief: as §2
Candida albicans [7] = assay: Antifungal activity against Candida albicans ATCC 14053 at 162.1 uM after 48 hrs by CLSI method; format: functional, organism-based
Candida albicans [8] = assay: Antifungal activity against Candida albicans ATCC 60193 at 162.1 uM after 48 hrs by CLSI method; format: functional, organism-based; method in brief: as §1
Candida albicans [9] = assay: Antifungal activity against Candida albicans ATCC 32354 at 162.1 uM after 48 hrs by CLSI method; format: functional, organism-based; method in brief: as §1
Candida albicans [10] = assay: Antifungal activity against Candida albicans ATCC 90028 at 162.1 uM after 48 hrs by CLSI method; format: functional, organism-based; method in brief: as §1
Candida albicans [11] = assay: Antifungal activity against Candida albicans ATCC 200955 at 162.1 uM after 48 hrs by CLSI method; format: functional, organism-based; method in brief: as §1
Candida albicans [12] = assay: Antifungal activity against Fluconazole resistant Candida albicans isolate 1 at 162.1 uM after 48 hrs by CLSI method; format: functional, organism-based
Method in brief: (§3)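 Candida in CLSI broth microdilution. Saline colony suspension set to 1.5 × 10³ CFU/ml (final) in MOPS-buffered RPMI 1640, pH 7.0. Test agent given as twofold serial dilutions in 20% DMSO-saline, duplicate wells. 35°C for 48 h. Growth read as OD530 before and after incubation. Percent inhibition scored at the highest test concentration.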

Candida albicans [13] = assay: Antifungal activity against Fluconazole resistant Candida albicans isolate 17 at 162.1 uM after 48 hrs by CLSI method; format: functional, organism-based; method in brief: as §3
Nakaseomyces glabratus = assay: Antifungal activity against Candida glabrata ATCC 90030 at 162.1 uM after 48 hrs by CLSI method; format: functional, organism-based; method in brief: as §1
Pichia kudriavzevii [14] = assay: Antifungal activity against Candida krusei ATCC 6258 at 162.1 uM after 48 hrs by CLSI method; format: functional, organism-based; method in brief: as §1
Candida parapsilosis = assay: Antifungal activity against Candida parapsilosis ATCC 22019 at 162.1 uM after 48 hrs by CLSI method; format: functional, organism-based
Method in brief: (§4)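 Yeast suspensions made from 3-5 colonies off 24-72 h SD agar plates in saline. They were diluted by OD630 standard curve in RPMI 1640 (0.2% dextrose, 0.03% glutamine, 0.165 M MOPS, pH 7.0) to 1.5 × 10³ CFU/ml. Twofold dilutions (11 concentrations, 20% DMSO-saline) run in duplicate. OD530 read before and after 35°C, 48 h. Line values are top test concentrations; no-growth endpoints give MIC/MFC.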

Candida albicans [15] = assay: Antifungal activity against Candida albicans ATCC 32354 after 48 hrs by CLSI method; format: functional, organism-based; conditions: ATCC 32354, 48 h; method in brief: as §2
SK-MEL = assay: Cytotoxicity against human SK-MEL cells up to 32 uM by neutral red method; format: cell-based
Method in brief: (§5)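 Neutral red uptake cytotoxicity, top concentration 32 μM.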

KB = assay: Cytotoxicity against human KB cells up to 32 uM by neutral red method; format: cell-based; method in brief: as §5
BT-549 = assay: Cytotoxicity against human BT549 cells up to 32 uM by neutral red method; format: cell-based; method in brief: as §5
SK-OV-3 = assay: Cytotoxicity against human SKOV3 cells up to 32 uM by neutral red method; format: cell-based; method in brief: as §5
Vero = assay: Cytotoxicity against African green monkey Vero cells up to 32 uM by neutral red method; format: cell-based; conditions: chlorocebus sabaeus; method in brief: as §5
LLC-PK1 = assay: Cytotoxicity against pig LLC-PK1 cells up to 32 uM by neutral red method; format: cell-based, Sus scrofa; method in brief: as §5
Candida albicans [16] = assay: Antifungal activity against Candida albicans ATCC 14053 after 48 hrs by CLSI method; format: functional, organism-based; conditions: ATCC 14053, 48 h; method in brief: as §2
Candida albicans [17] = assay: Antifungal activity against Candida albicans ATCC 60193 after 48 hrs by CLSI method; format: functional, organism-based; conditions: ATCC 60193, 48 h; method in brief: as §2
Candida tropicalis = assay: Antifungal activity against Candida tropicalis ATCC 750 at 162.1 uM after 48 hrs by CLSI method; format: functional, organism-based; method in brief: as §4
Cryptococcus neoformans [18] = assay: Antifungal activity against Cryptococcus neoformans ATCC 90113 at 162.1 uM after 72 hrs by CLSI method; format: functional, organism-based
Method in brief: (§6)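 SD broth replaced RPMI because growth in RPMI was poor; other CLSI conditions were kept. Inoculum was 1.5 × 10³ CFU/ml from colonies on SD agar, checked by plating. Twofold serial dilutions (11 concentrations) in 20% DMSO-saline were tested in duplicate. OD530 was read before and after incubation at 35°C for 72 h. Percent growth gave IC50; the MIC is the lowest concentration with no detectable growth.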

Cryptococcus neoformans [19] = assay: Antifungal activity against Cryptococcus neoformans ATCC 66031 at 162.1 uM after 72 hrs by CLSI method; format: functional, organism-based; method in brief: as §6
Aspergillus fumigatus [20] = assay: Antifungal activity against Aspergillus fumigatus ATCC 204305 at 162.1 uM after 48 hrs by CLSI method; format: functional, organism-based
Aspergillus fumigatus [21] = assay: Antifungal activity against Aspergillus fumigatus ATCC 90906 at 162.1 uM after 48 hrs by CLSI method; format: functional, organism-based
Aspergillus flavus = assay: Antifungal activity against Aspergillus flavus ATCC 204304 at 162.1 uM after 48 hrs by CLSI method; format: functional, organism-based
Aspergillus niger = assay: Antifungal activity against Aspergillus niger ATCC 16404 at 162.1 uM after 48 hrs by CLSI method; format: functional, organism-based
[22] = test system: Trichophyton mentagrophytes; assay: Antifungal activity against Trichophyton mentagrophytes ATCC MYA-4439 at 162.1 uM after 5 days by CLSI method; format: functional, organism-based
[23] = test system: Trichophyton mentagrophytes; assay: Antifungal activity against Trichophyton mentagrophytes ATCC 9533 at 162.1 uM after 5 days by CLSI method; format: functional, organism-based
Trichophyton rubrum [24] = assay: Antifungal activity against Trichophyton rubrum ATCC MYA-4438 at 162.1 uM after 5 days by CLSI method; format: functional, organism-based
Trichophyton rubrum [25] = assay: Antifungal activity against Trichophyton rubrum ATCC 10218 at 162.1 uM after 5 days by CLSI method; format: functional, organism-based
Aspergillus fumigatus [26] = assay: Antifungal activity against Aspergillus fumigatus ATCC 90906 after 48 h by CLSI method; conditions: ATCC 90906, 48 h
Aspergillus fumigatus [27] = assay: Antifungal activity against Aspergillus fumigatus ATCC 204305 after 48 h by CLSI method; conditions: ATCC 204305, 48 h

`CCCCCCCCCCCCCC#CCCCCC(=O)O` [6-ICOSYNOIC ACID] was tested, and the IC50 [1] was > 162 µM, the IC50 (Pichia kudriavzevii [2]) was 106 µM and the IC50 (Candida albicans [3]) was 55 µM. It also gave an IC50 (Candida albicans [4]) of 86.6 µM, an IC50 (Candida albicans [5]) of 53.4 µM and an IC50 (Candida albicans [6]) of 67.3 µM. For the same compound, the Activity (Candida albicans [7]) was “inactive”, the Activity (Candida albicans [8]) was “inactive” and the Activity (Candida albicans [9]) was “inactive”. For the same compound, the Activity (Candida albicans [10]) was “inactive”, the Activity (Candida albicans [11]) was “inactive” and the Activity (Candida albicans [12]) was “inactive”. The Activity (Candida albicans [13]) was “inactive”, the Activity (Nakaseomyces glabratus) was “inactive” and the Activity (Pichia kudriavzevii [14]) was “inactive”. For the same compound, the Activity (Candida parapsilosis) was “inactive”, the IC50 (Candida albicans [15]) was > 162 µM and the Activity (SK-MEL) was “Non-toxic”. The Activity (KB) was “Non-toxic”, the Activity (BT-549) was “Non-toxic” and the Activity (SK-OV-3) was “Non-toxic”. The Activity (Vero) was “Non-toxic”, the Activity (LLC-PK1) was “Non-toxic” and the IC50 (Candida albicans [16]) was > 162 µM. The IC50 (Candida albicans [17]) was 81 µM, the Activity (Candida tropicalis) was “inactive” and the Activity (Cryptococcus neoformans [18]) was “inactive”. The Activity (Cryptococcus neoformans [19]) was “inactive”, the Activity (Aspergillus fumigatus [20]) was “inactive” and the Activity (Aspergillus fumigatus [21]) was “inactive”. The Activity (Aspergillus flavus) was “inactive”, the Activity (Aspergillus niger) was “inactive” and the Activity [22] was “inactive”. The Activity [23] was “inactive”, the Activity (Trichophyton rubrum [24]) was “inactive” and the Activity (Trichophyton rubrum [25]) was “inactive”. The IC50 (Aspergillus fumigatus [26]) was 81 µM and the IC50 (Aspergillus fumigatus [27]) was 32.3 µM.
